Screening results (PubChem)
Rows were chosen to be rich in hits. Some 1.8% of all compounds tested hit in one or more screens of this group.
SENP1 inh: inhibitors of human SENP1 SUMO protease catalytic domain | hit rate 0.21% among 360,000 | recombinant SENP1 catalytic domain, CyPet-SUMO1-YPet FRET cleavage | Q9P0U3 | inhibition, % at 10 µM;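 active means inhibition at least 30% at 10 µM, raw YFP signal under a set limit, fluorescence ratio 0.5 to 1.5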
Target sequence (Q9P0U3 419-644 limits assumed): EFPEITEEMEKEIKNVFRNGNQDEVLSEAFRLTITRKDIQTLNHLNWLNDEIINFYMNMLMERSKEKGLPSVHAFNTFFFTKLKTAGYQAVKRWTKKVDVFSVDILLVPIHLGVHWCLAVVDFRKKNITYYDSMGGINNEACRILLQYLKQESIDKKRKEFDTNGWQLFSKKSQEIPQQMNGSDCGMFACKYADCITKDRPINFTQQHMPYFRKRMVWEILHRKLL
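Material: hSENP1 catalytic domain, recombinant; medium: Tris pH 8 with BME, BSA, NP40 and catalase; compound: single concentration of 10 µM compound, 0.5% DMSO final; technique: FRET read of cyan and yellow fluorescence; timing: 50 min enzyme reaction, room temperature, light-protected; reagent: SFCypet-SUMO1-SFYpet substrate at 25 nM; control set: no-enzyme low, enzyme-DMSO high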
Rpn11 inh: inhibitors of human proteasome Rpn11; AID 588493; calls only at 20 µM; hit rate 0.59% among 360,000; human 26S proteasome, Ub4-pepOG fluorescence polarization; 20S core pre-blocked with epoxomicin;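 active means inhibition at 20 µM, scaled to each plate's controls, above about 33%, limit read from the data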
TPT1 inh: blocks Candida albicans tRNA 2'-phosphotransferase. recombinant caTPT1, FP RNA substrate dephosphorylation. inhibition, % at 5 µM. hit rate 0.81% among 300,000;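 active means inhibition above the mean of all tested compounds plus 3 SD, set per screening campaign, cut at about 24% in these data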
HNF4A DNA FP: change in binding of human HNF4 alpha to DNA. P41235. HNF4a-FITC DNA binding, fluorescence polarization, 1 h. activity change, % at 10 µM. hit rate 0.3% among 360,000; in the data active means activity change above about 30%, passing the limit was not always enough
CSN inh: inhibitors of human CSN-mediated cullin deneddylation | Q92905 | Purified CSN, SCF-Nedd8-OG deneddylation, fluorescence polarization | inhibition, % at 12.5 µM | hit rate 0.38% among 360,000 | AID 651999;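 active means pattern-corrected inhibition above about 35%, with an unprinted fluorescence ratio check between 0.5 and 1.5, limit read from the data, passing the limit was not always enough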
Target sequence (Q92905 whole entry, looked up, one chain of several): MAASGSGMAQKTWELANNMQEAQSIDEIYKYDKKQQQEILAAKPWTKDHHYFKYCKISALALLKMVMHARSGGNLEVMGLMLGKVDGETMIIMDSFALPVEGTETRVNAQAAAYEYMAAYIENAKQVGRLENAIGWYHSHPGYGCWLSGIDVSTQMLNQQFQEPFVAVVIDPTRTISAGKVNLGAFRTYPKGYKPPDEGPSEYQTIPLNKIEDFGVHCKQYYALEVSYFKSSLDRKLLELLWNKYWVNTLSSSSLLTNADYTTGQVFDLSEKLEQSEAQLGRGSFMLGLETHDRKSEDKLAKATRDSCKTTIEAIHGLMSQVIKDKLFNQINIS
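Detection – fluorescence polarization · System – HEK293T-derived human Csn5 enzyme · Controls – substrate-only high control, full reaction low control · Timing – 90 min, room temperature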
UBC9 SUMO inh: inhibitors of human SUMOylation (UBC9) | inhibition, % at 35 µM | HTRF SUMOylation assay, SAE1/SAE2 + UBC9, in vitro | hit rate 0.36% among 290,000 | P63279; in the data active means inhibition above about 50%, passing the limit was not always enough
Rpn11 inh conf: confirmation of human proteasome Rpn11 inhibitors. inhibition, % at 20 µM. hit rate 29% among 1,900. shares compounds with Rpn11 inh. purified human 26S proteasome, Ub4-pepOG fluorescence polarization; proteasome pretreated with epoxomicin
MMP-2 counter-1: blocks human MMP-2, flagging nonselective RPN11 hits; hit rate 4% among 1,900; AID 602330; recombinant MMP-2, FRET peptide cleavage fluorescence; inhibition, % at 20 µM; shares compounds with Rpn11 inh;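 further: human MMP-2 activated beforehand with APMA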
Thrombin FP: thrombin (bovine) inhibition counter-screen; bovine thrombin cleavage of Ub4-pepOG, fluorescence polarization; shares compounds with Rpn11 inh; inhibition, % at 20 µM; AID 602333; hit rate 13% among 1,900;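 active means mean inhibition at least 40% at 20 µM, or signal 3 deviations below plate average, so some actives read negative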
CSN deneddyl val: Csn5 (human) deneddylation inhibition, single-concentration validation | shares compounds with CSN inh | Csn5 deneddylation of SCF-Nedd8OG, fluorescence polarization, 90 min | inhibition, % at 16.6 µM | hit rate 62% among 540 | AID 720654; in the data active means inhibition above about 50%
MMP-2 counter-2: blocks human MMP-2 in a CSN deneddylation counter-screen; shares compounds with CSN inh; recombinant MMP-2, FRET substrate fluorescence, 60 min; inhibition, % at 16.6 µM; hit rate 33% among 540;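 active means corrected plate-normalized z-score of 5 or more, or -5 or less, or inhibition of 15% or more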
Thrombin cntr: thrombin (bovine) inhibition, counter-screen for CSN hits | shares compounds with CSN inh | bovine thrombin cleavage of Ub4-pepOG, fluorescence polarization | inhibition, % at 16.6 µM | hit rate 49% among 540;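 active means inhibition at or above a set limit, with a fluorescence interference ratio between 0.5 and a set maximum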
HNF4a DNA conf: change in binding of human HNF4 alpha to DNA, retest; shares compounds with HNF4A DNA FP; HNF4A-FITC DNA binding, fluorescence polarization, 1 h; activity change, % at 12.5 µM; hit rate 99% among 210; call rule not given here
A number is an active result; – = inactive; · = no result shown; + = active, no number; ! = not active in a repeat. Unless noted, no stated cut-off is given here; in the data, active means inhibition above about 40%; inactive means the rest.

SMILES	SENP1 inh	Rpn11 inh	TPT1 inh	HNF4A DNA FP	CSN inh	UBC9 SUMO inh	Rpn11 inh conf	MMP-2 counter-1	Thrombin FP	HNF4a DNA conf	others
Cc1cccc(C(=O)NNC2=CC(=O)CC(C)(C)C2)c1O	–	–	–	–	–	–	·	·	·	·
COc1cc(NS(=O)(=O)c2ccc(NC(=S)NC(=O)/C=C/c3ccco3)cc2)ncn1	–	+	·	–	49	·	78	–	47	·	CSN deneddyl val=61;MMP-2 counter-2=23;Thrombin cntr=22
O=C(O)c1ccc(N=Nc2c(O)[nH]c3ccc(Br)cc23)cc1	–	–	–	–	–	–	·	·	·	·
Cc1ccc[n+](-c2nc3ccccc3nc2C(=C=[N-])C#N)c1	–	+!	–	60	63!	–	–	–	–	42
CCCCN1C(=O)/C(=C2/Sc3ccccc3N2C)S/C1=N\c1ncn[nH]1	–	+	–	46	45	–	97	–	62	75
O=C(O)CN1C(=O)/C(=C\c2ccc(OC(=O)c3ccco3)cc2)SC1=S	39	+	–	73	54	–	96	–	68	·	CSN deneddyl val=82;MMP-2 counter-2=–;Thrombin cntr=68
CCOC(=O)N1CCN(C(=O)CCC(=O)c2ccc(OCC)cc2)CC1	–	–	–	–	–	–	·	·	·	·
Cc1ccc2c(CN3CCN(c4ccccc4F)CC3)cc(=O)oc2c1	–	–	·	–	–	·	·	·	·	·
C=CCN1C=C/C(=C\C=C(C#N)C#N)c2ccccc21	–	+	–	94	35	–	90	–	89	111
O=[N+]([O-])c1ccccc1N/N=C/c1c[nH]c2ccccc12	–	–	–	–	–	–	·	·	·	·
C/C(=N\NC(=O)c1ccc(OC2OCCOC2Oc2ccc(C(=O)N/N=C(\C)c3ccncc3)cc2)cc1)c1ccncc1 (stereo not given)	–	+	–	157	99	–	192	–	51	204
Cc1cccc(CN2CCN(C3CN(Cc4cn(Cc5cccc(Cl)c5)nn4)S(=O)(=O)C3)CC2)c1 (stereo not given)	–	·	·	–	–	·	·	·	·	·
O=c1c(Cl)c(N/N=C/c2ccc(Cl)cc2)cnn1-c1ccccc1	–	+	–	39	–	–	–	–	–	45
Cc1cc2[nH]cnc2c([N+](=O)[O-])c1C	–	–	–	–	–	–	·	·	·	·
Cc1ccc(C)c(OCCC(=O)N(C)CC(=O)Nc2c(C)cccc2C)c1	–	–	·	–	–	·	·	·	·	·
CCOC(=O)c1cc(-c2ccc(N3C(c4ccsc4)=Cc4ccccc4C3CC(C)=O)cc2)cc([N+](=O)[O-])c1 (stereo not given)	–	·	·	–	–	·	·	·	·	·
Cc1cccc(NC(=O)c2cc3c(=O)n4ccccc4nc3s2)c1	–	+	–	45	–	–	–	–	–	55
CCNC(=O)C1(C)CCN(Cc2cccc(Oc3ccccc3)c2)C1 (stereo not given)	–	–	·	–	–	·	·	·	·	·
COc1ccc(CC(=O)Nc2ccc(-c3nnc(-c4ccccc4)o3)cc2)cc1OC	–	+	–	36	46	–	–	–	–	73
CC(=O)c1c(O)c(C)c(O)c2c1OC1=CC(=O)C(C(C)=O)C(=O)[C@@]12C (stereo not given in full)	–	+	·	65	–	–	120	–	109	57
C=CCCC(=O)N1C[C@H]2CON(C)[C@H]2C[C@H]1c1ccc(N2CCCCC2)cc1	–	+	·	43	–	·	56	–	45	45
COc1cc(C2c3c([nH]c(=O)[nH]c3=O)Nc3ccc4ccccc4c32)ccc1O (stereo not given)	–	–	–	–	–	–	·	·	·	·
COc1ccc(CNC(=O)CN(c2cc(C)cc(C)c2)S(=O)(=O)c2c(C)noc2C)cc1	–	–	–	–	–	–	·	·	·	·
CN(C)c1ccc(/C=C(\C#N)C(=O)OCC(=O)N(C)C2CCS(=O)(=O)C2)cc1 (stereo not given)	–	+	·	42	–	·	61	–	56	75
Cc1ccc2nc(Nc3nc(-c4ccccc4)cc(=O)[nH]3)nc(C)c2c1	–	–	–	–	–	–	·	·	·	·
SMILES	SENP1 inh	Rpn11 inh	TPT1 inh	HNF4A DNA FP	CSN inh	UBC9 SUMO inh	Rpn11 inh conf	MMP-2 counter-1	Thrombin FP	HNF4a DNA conf	others
Cc1ccc(-c2nc(NC(=O)CSc3cc(C)c4ccccc4n3)ns2)cc1	–	+	–	162	175	–	–	–	–	94
COc1cc([N+](=O)[O-])ccc1NC(=O)Cc1ccc(C)cc1	–	–	–	–	–	–	·	·	·	·
COCC(C)n1c(C)cc(C(=O)COC(=O)c2c(NC(C)=O)sc(C)c2C)c1C (stereo not given)	–	+	–	37	–	–	–	–	–	51
CCc1cc(=O)[nH]c(SCCC(F)=C(F)F)n1	–	–	–	–	–	–	·	·	·	·
CC(=O)c1sc(NC(=O)C2(F)C(F)(F)C(F)(F)C(F)(F)C(F)(F)C2(F)F)nc1C	–	–	–	–	–	–	·	·	·	·
O=C(Nc1ccc(C2=NCCN2)cc1)c1ccc(C(=O)Nc2ccc(C3=NCCN3)cc2)c(Cl)c1	–	+	–	–	114	–	69	47	–	·	CSN deneddyl val=–;MMP-2 counter-2=72;Thrombin cntr=–
CCOc1ccccc1NC=C1C(=O)OC2(CCCCC2)OC1=O	–	–	–	–	–	–	·	·	·	·
COc1cc(N=Nc2ccccc2C(=O)O)ccc1O	–	–	–	–	–	–	·	·	·	·
